The sample as a whole holds a higher share of hits than the screen did.
LANA-nucl inh: LANA-nucleosome interaction inhibition; z-score (no concentration beside the values); actives 0.3% (n = 51,000); AID 720717; FITC-LANA1-23 / chicken nucleosome fluorescence polarization; hits give low values;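 active = both repeat wells score below -2 in polarization z-score versus plate sample wells, excluding overly bright wells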
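Test system: purified chicken nucleosomes with FITC-labelled LANA N-terminal peptide (1-23); Input: 240 nM purified chicken nucleosomes (480 nM peptide binding sites), final; Medium: TEN-BT buffer, pH 7.5; Timing: 10–45 min, room temperature; Technique: fluorescence polarization, 480 nm excitation, 535 nm parallel and perpendicular emission; Replication: duplicates.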
BasE inh: blocks the Acinetobacter baumannii siderophore enzyme BasE. purified BasE, fluorescence polarization binding displacement. inhibition, % (concentration not given with the values). actives 0.1% (n = 84,000). AID 485350; in the data active = inhibition above about 25%, passing the limit was not always enough;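 also: 0% = negative plate control signal and 100% = positive plate control signal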
* = called active by the depositor; ! = not confirmed by another sample.

For O=C(Cn1cnc2sccc2c1=O)NC(=O)NC1CCCC1 the results were BasE inh 0.
CC(=O)N/N=C/c1cc(C(C)C)cc(/C=N/NC(C)=O)c1O was read as LANA-nucl inh -3.9* and BasE inh 20.
CN(C)S(=O)(=O)c1ccc(C(=O)Nc2c3c(nn2-c2ccccc2)CSC3)cc1 was read as LANA-nucl inh -1 and BasE inh -1.
Cc1cc2nc3c(=O)n(C)c(=O)[nH]c3nc2cc1N=CN(C)C was read as LANA-nucl inh -2.1* and BasE inh 37.
For COc1ccc(C2CC(=O)N3C(=C2C#N)SCC3(O)c2ccccc2)cc1 (stereo not drawn) the results were LANA-nucl inh 2.2 and BasE inh -6.
COc1ccc(-c2nnc(SCC(=O)c3cc(C)n(CC(F)(F)F)c3C)o2)cc1 was read as BasE inh 1.
Screening Cc1ccc(N2C(=O)c3cccc4c(N5CCN(C)CC5)ccc(c34)C2=O)c2cccnc12 returned LANA-nucl inh -2.8* and BasE inh 27*.
Screening COc1cccc(N2CCN(C(=O)c3nn(C)c4c3COc3ccccc3-4)CC2)c1 returned LANA-nucl inh -2.3* and BasE inh 3.
`COc1cccc(NC(=O)CSc2ncccn2)c1` gave LANA-nucl inh -0.7 and BasE inh 1.
`CC1=C(C#N)C(=O)N(CC(C)O)C(=O)/C1=C/c1ccc(-c2ccc(Cl)cc2)o1` (stereo not drawn) gave LANA-nucl inh -0.025 and BasE inh -1.
CCC(C)c1ccc(O)c(NC(=O)c2cccnc2)c1 (stereo not drawn) was read as BasE inh 0.
`COCc1cc(C)nc(SCC(=O)c2ccc(O)c(O)c2)c1C#N` gave BasE inh 37*.
For Cc1cc(=O)n2nc(N(C)CC(=O)NC3CCCc4ccccc43)sc2n1 (stereo not drawn) the results were LANA-nucl inh -2.3* and BasE inh -1.
For CCCCn1cnc2cc(NCc3ccncc3)ccc21 the results were LANA-nucl inh -0.39 and BasE inh 13.
For COCCN1C(=O)c2ccccc2C(C(=O)NC2CC2)C1c1cccs1 (stereo not drawn) the results were LANA-nucl inh -0.99 and BasE inh 4.
`COc1ccc(NC(=O)CN2C(=O)C(c3ccccc3)=NC23CCCC3)cc1` gave LANA-nucl inh -0.31 and BasE inh 0.
`c1ccc2c(c1)nnn2CNCn1nnc2ccccc21` gave LANA-nucl inh -0.48 and BasE inh 6.
`CN(C)c1ccc(C(=C2C=CC(=[N+](C)C)C=C2)c2ccc(N(C)C)cc2)cc1` gave LANA-nucl inh -4.1*! and BasE inh 2.
For O=C(Nc1cccnc1)/C(N=Nc1cccnc1)=C(\O)c1ccccc1 the results were BasE inh 32*.
For CCCCCCSc1s[nH]c(=O)c1C#N the results were LANA-nucl inh -1.2 and BasE inh 85*.
`CCN1CCCC1CNC(=O)c1ccc(-n2ccc3ccccc32)s1` (stereo not drawn) gave LANA-nucl inh 2.6 and BasE inh -6.
Screening Oc1ccc(Br)c2cccnc12 returned LANA-nucl inh 1 and BasE inh 57*.
Screening CC(=O)N(C(C)=O)N1C(=O)c2cccc3c(N4CCOCC4)ccc(c23)C1=O returned BasE inh 17.
For COCCNC(=O)c1cc(Br)cs1 the results were LANA-nucl inh 0.078 and BasE inh 2.
Screening CSc1cc(C(F)(F)F)nc(-c2ccccn2)n1 returned LANA-nucl inh -0.86.
`CCCN1CC=C2C(C#N)=C(N)C(C#N)(C#N)C(C(C)C)C2C1` (stereo not drawn) gave LANA-nucl inh -4* and BasE inh 22.
For O=C(Cc1nncn1-c1ccccc1)c1ccc(O)cc1O the results were BasE inh 33*.
`CCOC(=O)Cn1c2[n+](c3ccccc31)CC(O)CS2` (stereo not drawn) gave LANA-nucl inh -0.43 and BasE inh 0.
For C[n+]1cccc2ccc(O)cc21 the results were LANA-nucl inh -6.7* and BasE inh 20.
CCOC(=O)c1cc2c(=O)n3ccccc3nc2n(C2CCCCC2)c1=NC(=O)c1cccnc1 was read as LANA-nucl inh -2.6* and BasE inh 2.
For Cc1ccc(Cn2c(CO)cnc2SCC(=O)Nc2nc(C)cs2)cc1 the results were LANA-nucl inh 0.76 and BasE inh -4.
For CC(C)CC1C2CN(Cc3ccccc3)CC=C2C(C#N)=C(N)C1(C#N)C#N (stereo not drawn) the results were LANA-nucl inh -1.5 and BasE inh 15.
Screening COc1ccc(-c2nnc(SC(C)C(=O)NC34CC5CC(CC(C5)C3)C4)o2)cc1 (stereo not drawn) returned BasE inh -2.
O=C1CCCC2=C1Sc1ccccc1N2 was read as LANA-nucl inh -2.7* and BasE inh 13.
`Nn1c(NNC(=O)c2ccccc2)nnc(-c2cccs2)c1=O` gave BasE inh 2.
Screening CC(C)c1c(Br)c(=O)oc2c3c4c(cc12)CCCN4CCC3 returned BasE inh 21.
For Cc1occc1-c1nnc(SCC(=O)NCc2ccc3c(c2)OCO3)n1CC(C)C the results were LANA-nucl inh -1.1 and BasE inh 1.
Screening COc1ccccc1NS(=O)(=O)c1cccc(C(=O)Nn2cnnc2)c1 returned BasE inh 1.
CN(C)Cc1ccc(CNCc2cnn(-c3ccccc3)n2)cc1 was read as BasE inh -2.
`O=S(=O)(c1ccc(SC2Cc3ccccc3C2O)nc1)N1CCOCC1` (stereo not drawn) gave BasE inh 1.
O=C(O)C1=C(Nc2ccccc2)OCC1=O was read as BasE inh 1.
Screening CC1(C)Cc2ccccc2C(N/N=C/c2ccco2)=N1 returned LANA-nucl inh 0.34 and BasE inh 1.
Screening Oc1ccc(Cl)c2cccnc12 returned LANA-nucl inh -0.12 and BasE inh -1.
`COc1cccc(C(=O)NCC(=O)N=Nc2c(O)n(Cc3ccc4c(c3)OCO4)c3ccccc23)c1` gave LANA-nucl inh -1.4 and BasE inh 0.
Screening CN(C)/C=C1\SC(=S)N(c2ccc(Br)cc2)C1=O returned LANA-nucl inh -8.9* and BasE inh 8.
CCc1ccc(OC(C)C(=O)N2CC(C(=O)OC)Oc3ccccc32)cc1 (stereo not drawn) was read as LANA-nucl inh 0.79 and BasE inh -2.
Screening Cc1[nH]n(-c2ccccc2)c(=O)c1C=Nc1ccc(O)cc1 returned BasE inh 53*.
For CCC(=O)Nc1cccc(C2=NN(C(C)=O)C(c3ccc(F)cc3)O2)c1 (stereo not drawn) the results were LANA-nucl inh -1.1 and BasE inh 0.
`O=C(CCc1nc2ccccc2c(=O)[nH]1)Nc1ccc2c(c1)CCC2` gave BasE inh 28*.
For NC(=O)Cn1c(=O)cnc2ccccc21 the results were BasE inh 1.
Screening Nc1ccc2nsnc2c1 returned LANA-nucl inh -3.1* and BasE inh 26.
For Cn1c(SCc2cccc(-c3noc(-c4ccc(Cl)cc4)n3)c2)nnc1C(F)(F)F the results were LANA-nucl inh 2.3 and BasE inh -4.

Assay outcomes (PubChem)
